Screening data (PubChem)
Shown is part of a subset that was picked to be rich in hits.
VLA-4 inh = inhibition in a human VLA-4 binding assay; inhibition, % (about 7 µM as worked out from the volumes in the protocol); VLA-4 expressing cells, ligand binding flow cytometry; 330,000 compounds, 0.2% hits; in the data active means inhibition above about 50%
Target sequence (P13612 whole entry, looked up): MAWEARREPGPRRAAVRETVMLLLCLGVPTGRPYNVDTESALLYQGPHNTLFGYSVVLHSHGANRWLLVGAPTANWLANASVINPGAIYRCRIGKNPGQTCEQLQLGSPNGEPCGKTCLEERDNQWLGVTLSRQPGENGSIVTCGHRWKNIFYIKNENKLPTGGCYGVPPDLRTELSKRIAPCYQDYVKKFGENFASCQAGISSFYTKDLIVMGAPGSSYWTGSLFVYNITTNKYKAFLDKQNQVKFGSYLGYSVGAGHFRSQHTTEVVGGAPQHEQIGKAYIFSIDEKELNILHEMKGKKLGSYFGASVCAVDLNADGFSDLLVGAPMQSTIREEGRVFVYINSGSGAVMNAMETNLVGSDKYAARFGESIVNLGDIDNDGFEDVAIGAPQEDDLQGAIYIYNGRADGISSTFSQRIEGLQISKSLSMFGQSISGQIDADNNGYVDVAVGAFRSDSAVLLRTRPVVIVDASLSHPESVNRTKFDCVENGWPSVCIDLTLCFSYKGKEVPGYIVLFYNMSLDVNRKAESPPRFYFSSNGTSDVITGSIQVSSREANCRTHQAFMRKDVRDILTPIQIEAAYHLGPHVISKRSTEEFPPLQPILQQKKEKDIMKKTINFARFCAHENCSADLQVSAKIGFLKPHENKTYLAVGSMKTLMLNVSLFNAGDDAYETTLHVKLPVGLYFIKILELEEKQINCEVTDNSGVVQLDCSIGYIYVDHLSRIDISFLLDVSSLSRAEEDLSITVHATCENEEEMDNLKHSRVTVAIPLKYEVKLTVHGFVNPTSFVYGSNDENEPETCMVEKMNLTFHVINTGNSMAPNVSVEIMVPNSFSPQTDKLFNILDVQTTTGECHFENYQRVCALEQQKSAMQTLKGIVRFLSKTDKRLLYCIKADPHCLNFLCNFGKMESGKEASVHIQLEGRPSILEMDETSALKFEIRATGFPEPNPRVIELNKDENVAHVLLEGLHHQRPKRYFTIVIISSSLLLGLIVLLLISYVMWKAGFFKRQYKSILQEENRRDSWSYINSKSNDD
XBP1 UPR activ = adaptive UPR (XBP1) activation; CHO-XBP1 luciferase reporter, IRE1-XBP1 UPR activation, luminescence; percent of tunicamycin response, DMSO as zero; activation, % at 20 µM; 330,000 compounds, 0.33% hits; AID 463104;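 active means versus positive control, 20 µM dose yields 30% or more activation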
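Assay system: CHO-XBP1 luciferase reporter cells; Schedule: 6 h treatment, 37 °C; Detection: glow luminescence from Steady-Glo reagent; Benchmarks: high control tunicamycin 10 µg/mL final, low control DMSO vehicle only.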
CHOP inh = blocks CHOP induction under ER stress. CHO-K1 CHOP-promoter luciferase, tunicamycin-induced, 15-18 h. inhibition, % at 10 µM. 220,000 compounds, 3.8% hits. AID 2732;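 active means compounds that reduced the stress-induced luciferase reporter signal by more than about 70% of percent inhibition, limit read from the data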
CHOP UPR activ = apoptotic UPR (CHOP) activation | 330,000 compounds, 0.34% hits | AID 449763 | activation, % at 10 µM | CHO-CHOP luciferase reporter, luminescence; percent of tunicamycin response over DMSO baseline;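 active means at 10 µM dose, activation of 40% or more, normalized to positive control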
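System: CHO-CHOP luciferase reporter cell line | Buffer or medium: F12 medium containing 10% fetal bovine serum | Doses: One dose, 10 µM in 0.5% DMSO | Times: 6 h compound exposure at 37 °C after overnight seeding | Signal: Luciferase luminescence | Read-out: % activation vs tunicamycin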
B2AR ag = agonists of human beta-2 adrenergic receptor inducing internalization. P07550. Am2.2-beta2AR cells, FAP receptor internalization, flow cytometry. response, % (concentration not given with the values). 340,000 compounds, 0.43% hits;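 active means response above a set limit, near 3 SD of response in nonfluorescent compounds, cut at about 42% in these data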
Each line names hits and unclear results; the compound was inactive in the other large screens.

COc1ccccc1OCC(=O)NNC(=O)Nc1ccccc1	none (no result: CHOP inh)
CC(NC(=O)C1CCN(S(=O)(=O)c2cccc3cccnc23)CC1)c1ccccc1 (stereo unspecified)	none (no result: CHOP inh)
COc1cccc(NC(=O)CN(C)C(=O)c2cccc(S(=O)(=O)Nc3ccccc3OC)c2)c1	none (no result: CHOP inh)
Cc1ccc(-n2nnnc2C(Cl)(Cl)c2nnnn2-c2ccc(C)cc2)cc1	CHOP inh 80.2
Cc1cccnc1NC(=O)CCNC(=O)c1ccccc1Cl	none (no result: CHOP inh)
COc1ccccc1CNC(=S)Nc1ccc(F)cc1	none (no result: CHOP inh)
c1ccc(Cn2nnc3c(NCCN4CCOCC4)ncnc32)cc1	none
Cc1ccc(S(=O)(=O)Nc2ccc(-c3csc(-c4ccccc4)n3)cc2)cc1	CHOP inh 94
O=c1cc(O)c2c(=O)n(C3CCCCC3)c3ccccc3c2o1	CHOP inh 72
Cc1[nH]c2ccccc2c1CN1CCc2ccccc2C1	CHOP inh 91.2
Cc1cc(C)nc(Nc2n[nH]c(COc3ccc4ccccc4c3)n2)n1	CHOP inh 87.2
CC1CCCN(c2ncnc3c2cnn3-c2ccc(Cl)cc2)C1 (stereo unspecified)	CHOP inh 76
CCc1ccc2c(c1)C(c1ccc([N+](=O)[O-])cc1)=NNC(c1ccc(Br)cc1)=N2	CHOP inh 84
Cc1occc1C(=O)Nc1cccc(C(F)(F)F)c1	none
C=CCn1c(-c2ccc(S(=O)(=O)N3CCOCC3)cc2)csc1=Nc1ccccc1	CHOP inh 72
COc1ccccc1C(=O)NNC(=S)NC(=O)c1sc2ccccc2c1Cl	CHOP inh 80
CCn1c(SCC(=O)N/N=C/c2ccc(OC)c(OC)c2)nc2ccccc21	none
CN1CCN(CC(=O)Nc2ccccc2C(F)(F)F)CC1	none (no result: CHOP inh)
Cc1ccccc1N1C(=O)C(Cl)=C(N2CCCCCC2)C1=O	CHOP inh 80
CCc1cc(C(=O)c2ccc(OC)cc2)c(NC(=O)CC(C)(C)CC(=O)O)s1	none
CSc1nc2[nH]c(=O)n(O)c(=O)c2n1Cc1ccccc1	none (no result: VLA-4 inh, XBP1 UPR activ, CHOP inh, CHOP UPR activ)
N#Cc1cccc(NS(=O)(=O)c2ccc(S(=O)(=O)N3CCOCC3)cc2)c1	none (no result: CHOP inh)
Cc1cc(NC(=O)CN(C)CC(=O)Nc2ccc(Cl)cc2)no1	none (no result: CHOP inh)
COc1ccc(OC)c(NC(=O)CSc2nc3ccccc3c3nc4ccccc4n23)c1	CHOP inh 78 (no result: VLA-4 inh, XBP1 UPR activ, CHOP UPR activ, B2AR ag)
COc1ccc(Oc2nc(SC)nc3ccccc23)cc1	CHOP inh 82.0
O=C(CCSc1nc(-c2ccco2)cc(C(F)(F)F)n1)N1CCN(c2ccccn2)CC1	CHOP inh 88.3
Cc1cc2c(cc1C)CSC(c1ccc3ccccc3c1O)SC2	none
O=C(COc1cccc(C(F)(F)F)c1)NCC(c1cccs1)N1CCOCC1 (stereo unspecified)	none (no result: CHOP inh)
Cc1ccc(NC(=O)c2sc3ccccc3c2Cl)nc1	CHOP inh 94
O=c1[nH]c2ccc(Br)cc2c(-c2ccccc2)c1CN1CCOCC1	none
Cc1ccc2cc(C)c3nnc(SCC(=O)Nc4nc5c(s4)CCCC5)n3c2c1	CHOP inh 83.4 (no result: VLA-4 inh, XBP1 UPR activ, CHOP UPR activ, B2AR ag)
CC(=O)Nc1nc(-c2ccccc2)nc(-c2ccccc2OC(C)=O)n1	CHOP inh 90
Nc1c(Cl)cc(-c2[nH]c3cc(C(=O)NCCO)ccc3c(=O)c2O)cc1Cl	none (no result: CHOP inh)
O=C(Nc1ccc(Cl)cc1)OCc1cn(-c2ccc(Cl)cc2)nn1	CHOP inh 73.3
O=C1N/C(=N\N=C\c2cccs2)SC1Cc1cccc(Cl)c1Cl (stereo unspecified)	none
COC(=O)c1sc(NC(=O)c2cc(-c3ccccc3)nc3ccccc23)c(C#N)c1C	CHOP inh 75
CC1=NOC(=O)/C1=C\c1ccc(-c2ccc(Br)cc2)o1	B2AR ag 83 (no result: VLA-4 inh, XBP1 UPR activ, CHOP UPR activ)
CC(C)N1CCN(S(=O)(=O)c2ccccc2)c2ccccc21	none (no result: VLA-4 inh, XBP1 UPR activ, CHOP inh, CHOP UPR activ)
CC(C)(C)C1CCc2onc(C(=O)Nc3cnn(Cc4ccc(F)cc4)c3)c2C1 (stereo unspecified)	CHOP inh 86.2
Cc1ccc(NC(=O)C2CCN(S(C)(=O)=O)CC2)cc1Cl	none (no result: CHOP inh)
O=C(O)/C(=C/c1ccco1)c1ccccc1	none (no result: B2AR ag)
CCOc1ccccc1Nc1nnc(SC(C)C(=O)Nc2nc(-c3ccccc3)cs2)s1 (stereo unspecified)	none
Cc1ccccc1NC(=O)c1ccc([N+](=O)[O-])o1	none
O=C(O)c1cc(O)c2c(c1)[C@@H]([C@H]1c3cc(C(=O)O)cc(O)c3C(=O)c3c(O[C@@H]4O[C@H](CO)[C@@H](O)[C@H](O)[C@H]4O)cccc31)c1cccc(OC3O[C@H](CO)[C@@H](O)[C@H](O)[C@H]3O)c1C2=O (stereo partly specified)	VLA-4 inh 57.1 (no result: CHOP inh)
COc1ccc(Cc2nc3ccccc3c(=O)n2N)cc1OC	none (no result: CHOP inh)
O=C(Nc1cccc(S(=O)(=O)Nc2ccc(Cl)cc2)c1)c1cc2c(s1)CCCC2	CHOP inh 76
O=C(Nc1cccc(Cl)c1Cl)C1CC(=O)N(c2ccc(Br)cc2)C1 (stereo unspecified)	CHOP inh 78
COc1ccc(S(=O)(=O)NCCSCc2cccc(C)c2)cc1Br	CHOP inh 84.5
O=C(N/N=C/c1c(O)ccc2ccccc12)c1[nH]ncc1Br	CHOP inh 77.9
O=C(CSc1ncnc2c1cnn2-c1ccccc1)NC1CCCC1	none (no result: CHOP inh)
Cc1ccc(S(=O)(=O)N2CCOCC2)cc1NC(=O)CSc1nnc(NC2CC2)s1	none (no result: CHOP inh)
Cc1cccc(NC(=O)c2ccccc2O)c1C	none
COc1ccccc1OCC(=O)NNC(=O)c1ccc2c(=O)n3c(nc2c1)CCC3	none (no result: CHOP inh)
CCn1c2ccccc2n2c(=O)c(=O)n(CC(=O)Nc3ccc(C(C)C)cc3)nc12	CHOP inh 87
O=C(Cc1csc(Nc2nc(=S)[nH]c3ccccc23)n1)NCc1cccc(Cl)c1	CHOP inh 80
COC(=O)c1ccc2[nH]c3cccc(/C(=C/c4ccccc4)c4ccccc4)c3c2c1	XBP1 UPR activ 93 (no result: CHOP inh)
COc1ccc(S(=O)(=O)N2CCN(C(=O)c3ccc([N+](=O)[O-])o3)CC2)cc1	none (no result: CHOP inh)
O=C(CNc1ccc(F)cc1)N/N=C1\CCCc2ccccc21	CHOP inh 71
O=c1cc2c(nn1Cc1c(Cl)cccc1Cl)-c1ccccc1CC2	CHOP inh 85
COc1cccc(OCC(=O)NNC(=O)CCc2ccccc2)c1	none
COc1cc(OC)cc(-c2cc3nc(C)c(CCC(=O)O)c(C)n3n2)c1	CHOP inh 95 (no result: XBP1 UPR activ, CHOP UPR activ)
O=C(c1ccco1)n1nc(-c2ccccc2)nc1NCc1ccco1	CHOP inh 80.7
CC(=O)Nc1ccc(S(=O)(=O)Nc2ccc(Cc3ccncc3)cc2)cc1	none (no result: CHOP inh)
CN(C)CCCNc1ccc(-c2cc(Nc3cccc(Cl)c3)ncn2)cn1	none
COCc1nnc(NC(=O)c2cccc(NC(=O)C(C)C)c2)s1	none
CC(=O)c1ccc(S(=O)(=O)N2CCC(NC(=O)Nc3cccc(F)c3)CC2)cc1	none
O=C(NC1CCOC1=O)c1ccccc1 (stereo unspecified)	none (no result: VLA-4 inh, XBP1 UPR activ, CHOP inh, CHOP UPR activ)
CCN(C[C@H]1N[C@@](C)(C(=O)OC)[C@H]2C(=O)N(C)C(=O)[C@@H]12)C(=O)Nc1ccc(Cl)cc1	none (no result: CHOP inh)
